# Assay results: ChEMBL document CHEMBL1143879, “Identification of novel series of human CCR1 antagonists” (Bioorg Med Chem Lett, 2008)
# Legend:
# [1] = target: T1, C-C chemokine receptor type 1 (Homo sapiens, UniProt P32246); assay: Antagonist activity at human CCR1 receptor expressed in THP1 cells assessed as human MIP-1-alpha-stimulated intracellular calcium level by FLIPR assay; type: functional, cell-based, THP-1
# T1 sequence (P32246 whole entry): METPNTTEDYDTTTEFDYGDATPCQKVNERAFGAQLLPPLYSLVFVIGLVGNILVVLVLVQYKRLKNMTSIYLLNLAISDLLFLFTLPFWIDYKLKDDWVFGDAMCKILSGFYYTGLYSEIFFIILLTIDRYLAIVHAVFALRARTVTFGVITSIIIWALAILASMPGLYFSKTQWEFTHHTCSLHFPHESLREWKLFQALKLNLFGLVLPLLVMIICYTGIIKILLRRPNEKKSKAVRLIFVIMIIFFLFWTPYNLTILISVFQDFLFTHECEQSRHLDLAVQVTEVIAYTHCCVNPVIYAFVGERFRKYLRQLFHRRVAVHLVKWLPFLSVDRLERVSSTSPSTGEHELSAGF
# Summary of the method: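 THP-1 cells in RPMI-1640 at 2 × 10⁶/ml, mixed 1:1 with calcium dye buffer, loaded 30 min at 37 °C with 2.5 mM probenecid. Cells spun down, resuspended in RPMI-1640 with 0.1% BSA and plated at 1.5 × 10⁵/well with or without compound. Stimulated with 5 nM human MIP-1α; intracellular Ca²⁺ change read by FLIPR. IC50, mean of at least two independent experiments.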
# [2] = target: T1, C-C chemokine receptor type 1; assay: Displacement of [125I]MIP1-alpha from human CCR1 receptor expressed in THP1 cells; type: cell-based, THP-1
# Summary of the method: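 THP-1 cells expressing CCR1, washed in PBS, at 5 × 10⁶/ml with compound or vehicle and 50 pM human [¹²⁵I]MIP-1α. Binding buffer: 50 mM Hepes pH 7.4, 5 mM MgCl₂, 1 mM CaCl₂, 0.5% BSA. Incubated 90 min at room temperature, then filtered on PEI-coated glass fibre and washed with buffer plus 0.5 M NaCl. Bound counts by scintillation. IC50, mean of triplicates in one experiment.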
# [3] = test system: THP-1; assay: Inhibition of CCL3-induced chemotaxis in human THP1 cells after 2 hrs; type: functional, cell-based; conditions: THP-1, 2 h
# Summary of the method: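 Calcein-labelled THP-1 cells washed in RPMI-1640 and resuspended at 5 × 10⁶/ml. Preincubated 30 min at 37 °C with compound or DMSO, then placed above a 5 µm polycarbonate filter in a Boyden chamber. The lower wells held 0.5 nM human MIP-1α with or without compound. Chamber incubated 2 h at 37 °C.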
SMILES,IC50 [1],IC50 [2],IC50 [3]
O=S(=O)(NCCCN1CCC(O)(c2ccc(Cl)cc2)CC1)c1c(Cl)cccc1Cl,30 nM,80 nM,
O=S(=O)(c1ccccc1Br)N1CCC[C@@H](N2CCC(O)(c3ccc(Cl)cc3)CC2)C1,1400 nM,1400 nM,
CC1(N2CCC(O)(c3ccc(Cl)cc3)CC2)CCN(S(=O)(=O)c2c(Cl)cccc2Cl)CC1,4650 nM,4200 nM,
CSc1ccc(C2(O)CCN(C3CCN(S(=O)(=O)c4ccccc4Cl)CC3)CC2)cc1,7980 nM,> 10000 nM,
Cc1ccccc1S(=O)(=O)N1CCC(N2CCC(O)(c3ccc(Cl)cc3)CC2)CC1,180 nM,500 nM,
Cc1cccc(Cl)c1S(=O)(=O)NCCCN1CCC(O)(c2ccc(Cl)cc2)CC1,40 nM,90 nM,
O=S(=O)(c1c(Cl)cccc1Cl)N1CCC(N2CCC(O)(c3ccc(Cl)cc3)CC2)CC1,420 nM,420 nM,
O=S(=O)(c1ccc(Cl)c(Cl)c1Cl)N1CCC(N2CCC(O)(c3ccc(Cl)cc3)CC2)CC1,670 nM,3600 nM,
Cc1ccc(S(=O)(=O)NCCCN2CCC(O)(c3ccc(Cl)cc3)CC2)cc1,120 nM,430 nM,
O=S(=O)(c1ccccc1Cl)N1CCC(N2CCC(O)(c3ccc(Cl)cc3)CC2)CC1,130 nM,200 nM,183 nM
O=S(=O)(c1ccccc1Cl)N1CCC(N2CCC(O)(c3ccc(Br)cc3)CC2)CC1,180 nM,440 nM,
O=S(=O)(c1ccccc1Cl)N1CCC(N2CCCC(O)(c3ccc(Cl)cc3)CC2)CC1 (configuration not stated),130 nM,400 nM,
Cc1ccccc1S(=O)(=O)NCCCN1CCC(O)(c2ccc(Cl)cc2)CC1,30 nM,150 nM,
O=S(=O)(NCCCN1CCC(O)(c2ccc(Cl)cc2)CC1)c1ccccc1Br,170 nM,140 nM,
O=S(=O)(c1ccccc1Cl)N1CCC(N2CCC(O)(c3ccc(Cl)c(F)c3)CC2)CC1,610 nM,430 nM,
O=S(=O)(NCCCN1CCC(O)(c2ccc(Cl)cc2)CC1)c1ccc(F)cc1Cl,100 nM,360 nM,
O=S(=O)(c1ccccc1Cl)N1CCC(N2CCC(O)(c3ccc(F)cc3)CC2)CC1,1250 nM,1170 nM,

SMILES,IC50 [1],IC50 [2],IC50 [3]
O=S(=O)(NCCCN1CCC(O)(c2ccc(Cl)cc2)CC1)c1ccc2ccccc2c1,520 nM,1150 nM,
N#CC1(c2ccc(Cl)cc2)CCN(C2CCN(S(=O)(=O)c3ccccc3Cl)CC2)CC1,,1000 nM,
O=S(=O)(NCCCN1CCC(O)(c2ccc(Cl)cc2)CC1)c1ccc(OC(F)(F)F)cc1,3650 nM,9000 nM,
Cc1cccc(Cl)c1S(=O)(=O)N1CCC(C)(N2CCC(O)(c3ccc(Cl)cc3)CC2)CC1,2260 nM,3570 nM,
O=S(=O)(NCCCN1CCC(O)(c2ccc(Cl)cc2)CC1)c1ccc(Cl)cc1,370 nM,800 nM,
O=S(=O)(NCCCN1CCC(O)(c2ccc(Cl)cc2)CC1)c1ccccc1-c1ccccc1,84 nM,600 nM,151 nM
O=S(=O)(NCCCN1CCC(O)(c2ccc(Cl)cc2)CC1)c1cccc(Cl)c1,100 nM,380 nM,
COc1ccc(S(=O)(=O)NCCCN2CCC(O)(c3ccc(Cl)cc3)CC2)cc1,830 nM,3880 nM,
O=S(=O)(NCCCN1CCC(O)(c2ccc(Cl)cc2)CC1)c1cccc2ccccc12,180 nM,680 nM,
CC1(N2CCC(O)(c3ccc(Cl)cc3)CC2)CCN(S(=O)(=O)c2ccccc2Cl)CC1,2260 nM,5150 nM,
O=S(=O)(c1ccccc1Cl)N1CCC[C@@H](N2CCC(O)(c3ccc(Cl)cc3)CC2)C1,1290 nM,1980 nM,
O=S(=O)(NCCCN1CCC(O)(c2ccc(Cl)cc2)CC1)c1ccc(F)cc1,210 nM,910 nM,
CC1CC(N2CCC(O)(c3ccc(Cl)cc3)CC2)CCN1S(=O)(=O)c1ccccc1Br (configuration not stated),120 nM,220 nM,
O=S(=O)(NCCCN1CCC(O)(c2ccc(Cl)cc2)CC1)c1cccs1,70 nM,160 nM,
Cc1cccc(Cl)c1S(=O)(=O)N1CCC[C@H](N2CCC(O)(c3ccc(Cl)cc3)CC2)C1,480 nM,430 nM,
O=S(=O)(NCCCN1CCC(O)(c2ccc(Cl)cc2)CC1)c1cccc(Cl)c1Cl,350 nM,510 nM,
